Results from ChEMBL document CHEMBL5126614 (ACS Med Chem Lett, 2022).

Key:
[1] = organism: Homo sapiens; assay: Selectivity ratio of EC50 for human GCGR expressed in frozen cells to EC50 for human GLP1R expressed in frozen cells; format: cell-based
[2] = target: Glucagon receptor (Homo sapiens, UniProt P47871); assay: Agonist activity at human GCGR expressed in frozen cells assessed as increase in cAMP production measured after 1 hr by HitHunter luminescence assay; format: functional, cell-based
[3] = target: Glucagon-like peptide 1 receptor (Homo sapiens, UniProt P43220); assay: Agonist activity at human GLP1R expressed in frozen cells assessed as increase in cAMP production measured after 1 hr by HitHunter luminescence assay; format: functional, cell-based
[4] = Agonist activity at rhesus monkey GLP1R; set-up: species or system Macaca mulatta
[5] = Agonist activity at rhesus monkey GCGR; set-up: species or system Macaca mulatta
[6] = organism: Macaca mulatta; assay: Selectivity ratio of EC50 for rhesus monkey GCGR to EC50 for rhesus monkey GLP1R
[7] = tested on: Rhesus monkey; assay: Anti-obesity activity in type 2 diabetes rhesus monkey model assessed as reduction in body weight at 30 ug/kg, sc qd for 3 weeks and measured during third week of dosing relative to control; format: functional, Macaca mulatta; set-up: scale not given: the % may be the effect or the level left; conditions: dose 30 µg/kg
[8] = tested on: Rhesus monkey; assay: Anti-obesity activity in type 2 diabetes rhesus monkey model assessed as reduction in cumulative food intake at 30 ug/kg, sc qd for 3 weeks and measured daily for 21 days relative to baseline; format: functional, Macaca mulatta; set-up: scale not given: the % may be the effect or the level left; conditions: dose 30 µg/kg
[9] = tested on: Rhesus monkey; assay: Antidiabetic activity in type 2 diabetes rhesus monkey model assessed as corrected fasting glucose level at 30 ug/kg, sc qd for 3 weeks and measured on day 22 by intravenous glucose tolerance test; format: functional, Macaca mulatta; conditions: dose 30 µg/kg, time 22 day
In short: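 Type 2 diabetic rhesus monkeys received daily dosing for 3 weeks, alongside vehicle and a liraglutide benchmark at 30 μg/kg. Fasting plasma glucose was compared with baseline or vehicle, and fasting insulin with vehicle.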

[10] = tested on: Rhesus monkey; assay: Anti-obesity activity in type 2 diabetes rhesus monkey model assessed as weight loss at 30 ug/kg, sc qd for 3 weeks relative to control; format: functional, Macaca mulatta; conditions: dose 30 µg/kg
[11] = tested on: Rhesus monkey; assay: Anti-obesity activity in type 2 diabetes rhesus monkey model assessed as reduction in body weight at 30 ug/kg, sc qd for 1 week and measured during 1 week relative to control; format: functional, Macaca mulatta; set-up: scale not given: the % may be the effect or the level left; conditions: dose 30 µg/kg, time 1 weeks
[12] = tested on: Rhesus monkey; assay: Anti-obesity activity in type 2 diabetes rhesus monkey model assessed as reduction in body weight at 30 ug/kg, sc qd for 2 weeks and measured during second week of dosing relative to control; format: functional, Macaca mulatta; set-up: scale not given: the % may be the effect or the level left; conditions: dose 30 µg/kg

Sequence of Glucagon-like peptide 1 receptor (P43220 whole entry): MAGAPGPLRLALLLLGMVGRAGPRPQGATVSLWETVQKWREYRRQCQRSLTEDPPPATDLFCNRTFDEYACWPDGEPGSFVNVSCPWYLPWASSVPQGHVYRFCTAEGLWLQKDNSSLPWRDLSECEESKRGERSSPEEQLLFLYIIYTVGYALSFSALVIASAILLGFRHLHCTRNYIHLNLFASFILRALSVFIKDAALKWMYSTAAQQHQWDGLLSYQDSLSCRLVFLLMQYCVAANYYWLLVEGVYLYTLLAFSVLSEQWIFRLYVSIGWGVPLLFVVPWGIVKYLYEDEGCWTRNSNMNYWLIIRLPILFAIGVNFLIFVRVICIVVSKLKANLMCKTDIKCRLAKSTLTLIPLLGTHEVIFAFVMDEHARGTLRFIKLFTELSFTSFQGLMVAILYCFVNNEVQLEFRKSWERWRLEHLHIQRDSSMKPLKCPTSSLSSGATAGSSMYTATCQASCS
Sequence of Glucagon receptor (P47871 whole entry): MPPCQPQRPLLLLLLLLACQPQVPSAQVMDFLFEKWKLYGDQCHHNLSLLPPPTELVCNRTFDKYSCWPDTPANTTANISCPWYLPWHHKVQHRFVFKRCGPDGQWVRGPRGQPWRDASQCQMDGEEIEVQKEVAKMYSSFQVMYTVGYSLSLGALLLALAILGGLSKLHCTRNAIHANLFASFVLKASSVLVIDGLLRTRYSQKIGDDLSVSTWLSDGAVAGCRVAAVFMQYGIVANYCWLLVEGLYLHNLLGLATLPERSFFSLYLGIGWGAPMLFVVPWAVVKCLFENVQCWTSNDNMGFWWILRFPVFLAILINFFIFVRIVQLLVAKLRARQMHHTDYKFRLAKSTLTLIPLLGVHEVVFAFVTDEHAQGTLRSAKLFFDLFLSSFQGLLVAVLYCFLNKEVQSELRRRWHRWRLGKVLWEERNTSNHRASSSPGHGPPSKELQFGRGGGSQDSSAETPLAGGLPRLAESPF

| SMILES | Ratio EC50 [1] | EC50 [2] [pM] | EC50 [3] [pM] | EC50 [4] [pM] | EC50 [5] [pM] | Ratio EC50 [6] | Activity [7] [%] | Activity [8] [%] | Activity [9] [mg/dL] | Activity [10] [%] | Activity [11] [%] | Activity [12] [%] |
| --- | --- | --- | --- | --- | --- | --- | --- | --- | --- | --- | --- | --- |
| CCCCCCCCCCCCCCCC(=O)N[C@@H](CCC(=O)N[C@@H](CCC(=O)NCCCC[C@H](NC(=O)[C@H](CC(=O)O)NC(=O)[C@H](CO)NC(=O)[C@@H](NC(=O)[C@H](Cc1ccccc1)NC(=O)[C@@H](NC(=O)CNC(=O)[C@H](CCC(N)=O)NC(=O)[C@@H](CO)NC(=O)[C@@H](N)Cc1cnc[nH]1)[C@@H](C)O)[C@@H](C)O)C(=O)N[C@@H](CO)C(=O)N[C@@H](CCCCN)C(=O)N[C@@H](Cc1ccc(O)cc1)C(=O)N[C@@H](CC(C)C)C(=O)N[C@@H](CC(=O)O)C(=O)NC(C)(C)C(=O)N[C@@H](CCCNC(=N)N)C(=O)N[C@@H](C)C(=O)N[C@@H](C)C(=O)N[C@@H](CCC(N)=O)C(=O)N[C@@H](CC(=O)O)C(=O)N[C@@H](Cc1ccccc1)C(=O)N[C@H](C(=O)N[C@@H](CCC(N)=O)C(=O)N[C@@H](Cc1c[nH]c2ccccc12)C(=O)N[C@@H](CC(C)C)C(=O)N[C@@H](CC(C)C)C(=O)N[C@@H](CC(=O)O)C(=O)N[C@H](C(N)=O)[C@@H](C)O)C(C)C)C(=O)O)C(=O)O | 1 | 73 | 74 | 19 | 10 | 0.5 | – | – | – | – | – | – |
| CCCCCCCCCCCCCCCC(=O)N[C@@H](CCC(=O)NCCCC[C@H](NC(=O)[C@H](C)NC(=O)[C@H](C)NC(=O)[C@H](CCC(N)=O)NC(=O)CNC(=O)[C@H](CCC(=O)O)NC(=O)[C@H](CC(C)C)NC(=O)[C@H](Cc1ccc(O)cc1)NC(=O)[C@H](CO)NC(=O)[C@H](CO)NC(=O)[C@@H](NC(=O)[C@H](CC(=O)O)NC(=O)[C@H](CO)NC(=O)[C@@H](NC(=O)[C@H](Cc1ccccc1)NC(=O)[C@@H](NC(=O)CNC(=O)[C@H](CCC(=O)O)NC(=O)[C@H](C)NC(=O)[C@@H](N)Cc1cnc[nH]1)[C@@H](C)O)[C@@H](C)O)C(C)C)C(=O)N[C@@H](CCC(=O)O)C(=O)N[C@@H](Cc1ccccc1)C(=O)N[C@H](C(=O)N[C@@H](C)C(=O)N[C@@H](Cc1c[nH]c2ccccc12)C(=O)N[C@@H](CC(C)C)C(=O)N[C@H](C(=O)N[C@@H](CCCNC(=N)N)C(=O)NCC(=O)N[C@@H](CCCNC(=N)N)C(=O)NCC(=O)O)C(C)C)[C@@H](C)CC)C(=O)O [LIRAGLUTIDE] | – | – | – | – | – | – | 0.6 | 32 | 30 | 3.3 | 1.7 | 1 |
| CCCCCCCCCCCCCCCC(=O)N[C@@H](CCC(=O)N[C@@H](CCC(=O)NCCCC[C@H](NC(=O)[C@H](CC(=O)O)NC(=O)[C@H](CO)NC(=O)[C@@H](NC(=O)[C@H](Cc1ccccc1)NC(=O)[C@@H](NC(=O)CNC(=O)[C@H](CCC(N)=O)NC(=O)C(C)(C)NC(=O)[C@@H](N)Cc1cnc[nH]1)[C@@H](C)O)[C@@H](C)O)C(=O)N[C@@H](CO)C(=O)N[C@@H](CCCCN)C(=O)N[C@@H](Cc1ccc(O)cc1)C(=O)N[C@@H](CC(C)C)C(=O)N[C@@H](CC(=O)O)C(=O)NC(C)(C)C(=O)N[C@@H](CCCNC(=N)N)C(=O)N[C@@H](C)C(=O)N[C@@H](C)C(=O)N[C@@H](CCC(N)=O)C(=O)N[C@@H](CC(=O)O)C(=O)N[C@@H](Cc1ccccc1)C(=O)N[C@H](C(=O)N[C@@H](CCC(N)=O)C(=O)N[C@@H](Cc1c[nH]c2ccccc12)C(=O)N[C@@H](CC(C)C)C(=O)N[C@@H](CCSC)C(=O)N[C@@H](CC(=O)O)C(=O)N[C@H](C(=O)N[C@@H](CCCCNC(=O)CC[C@H](N)C(=O)O)C(N)=O)[C@@H](C)O)C(C)C)C(=O)O)C(=O)O | 2.1 | 48 | 22 | 7 | 64 | 9.1 | – | – | – | – | – | – |
| CCCCCCCCCCCCCCCC(=O)N[C@@H](CCC(=O)N[C@@H](CCC(=O)NCCCC[C@H](NC(=O)[C@H](CC(=O)O)NC(=O)[C@H](CO)NC(=O)[C@@H](NC(=O)[C@H](Cc1ccccc1)NC(=O)[C@@H](NC(=O)CNC(=O)[C@H](CCC(N)=O)NC(=O)[C@@H](CO)NC(=O)[C@@H](N)Cc1cnc[nH]1)[C@@H](C)O)[C@@H](C)O)C(=O)N[C@@H](CO)C(=O)N[C@@H](CCCCN)C(=O)N[C@@H](Cc1ccc(O)cc1)C(=O)N[C@@H](CC(C)C)C(=O)N[C@@H](CC(=O)O)C(=O)N[C@@H](CO)C(=O)N[C@@H](CCCNC(=N)N)C(=O)N[C@@H](C)C(=O)N[C@@H](C)C(=O)N[C@@H](CCC(N)=O)C(=O)N[C@@H](CC(=O)O)C(=O)N[C@@H](Cc1ccccc1)C(=O)N[C@H](C(=O)N[C@@H](CCC(N)=O)C(=O)N[C@@H](Cc1c[nH]c2ccccc12)C(=O)N[C@@H](CC(C)C)C(=O)N[C@@H](CC(C)C)C(=O)N[C@@H](CC(=O)O)C(=O)N[C@H](C(N)=O)[C@@H](C)O)C(C)C)C(=O)O)C(=O)O | 0.6 | 38 | 63 | 20 | 21 | 1 | – | – | – | – | – | – |
| CCCCCCCCCCCCCCCC(=O)N[C@@H](CCC(=O)N[C@@H](CCC(=O)NCCCC[C@H](NC(=O)[C@H](CC(=O)O)NC(=O)[C@H](CO)NC(=O)[C@@H](NC(=O)[C@H](Cc1ccccc1)NC(=O)[C@@H](NC(=O)CNC(=O)[C@H](CCC(N)=O)NC(=O)[C@@H](CO)NC(=O)[C@@H](N)Cc1cnc[nH]1)[C@@H](C)O)[C@@H](C)O)C(=O)N[C@@H](CO)C(=O)N[C@@H](CCCCN)C(=O)N[C@@H](Cc1ccc(O)cc1)C(=O)N[C@@H](CC(C)C)C(=O)N[C@@H](CC(=O)O)C(=O)N[C@@H](CCC(=O)O)C(=O)N[C@@H](CCCNC(=N)N)C(=O)N[C@@H](C)C(=O)N[C@@H](C)C(=O)N[C@@H](CCC(N)=O)C(=O)N[C@@H](CC(=O)O)C(=O)N[C@@H](Cc1ccccc1)C(=O)N[C@H](C(=O)N[C@@H](CCC(N)=O)C(=O)N[C@@H](Cc1c[nH]c2ccccc12)C(=O)N[C@@H](CC(C)C)C(=O)N[C@@H](CC(C)C)C(=O)N[C@@H](CC(=O)O)C(=O)N[C@H](C(N)=O)[C@@H](C)O)C(C)C)C(=O)O)C(=O)O | 1.3 | 17 | 13 | 15 | 8 | 0.5 | – | – | – | – | – | – |
